Experimental data taken from ChEMBL document CHEMBL2010776, “Synthesis and structure elucidation of novel fused 1,2,4-triazine derivatives as potent inhibitors targeting CYP1A1 activity” (Bioorg Med Chem, 2012).

How the values were obtained:
Cytochrome P450 1A1 = molecular target: T1, Cytochrome P450 1A1 (Rattus norvegicus, UniProt P00185); experiment: Inhibition of CYP1A1 activity in rat liver microsomes using benzo[alpha]pyrene as substrate after 10 mins by fluorescence analysis; design: species or system Microsome
T1 sequence (P00185 whole entry): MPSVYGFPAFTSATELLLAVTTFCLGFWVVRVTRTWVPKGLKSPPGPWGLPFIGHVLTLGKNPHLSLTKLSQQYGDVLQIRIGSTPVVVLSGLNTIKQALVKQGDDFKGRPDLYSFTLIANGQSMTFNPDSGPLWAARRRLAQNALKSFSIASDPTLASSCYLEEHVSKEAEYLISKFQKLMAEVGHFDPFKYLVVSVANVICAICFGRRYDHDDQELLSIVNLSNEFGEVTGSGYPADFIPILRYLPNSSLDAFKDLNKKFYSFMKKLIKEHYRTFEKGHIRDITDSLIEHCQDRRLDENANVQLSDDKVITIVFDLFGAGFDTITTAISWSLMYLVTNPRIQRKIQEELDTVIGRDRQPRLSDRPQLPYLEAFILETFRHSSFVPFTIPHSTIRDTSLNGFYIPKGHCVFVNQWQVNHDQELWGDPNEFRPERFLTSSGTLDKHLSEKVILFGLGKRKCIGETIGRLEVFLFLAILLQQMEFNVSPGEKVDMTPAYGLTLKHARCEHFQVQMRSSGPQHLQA
Summary of the method: (§1)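 AHH assay, 1 mL mix: 50 mM Tris–HCl pH 7.4, […], 100 nmol test compound, 0.1 mL microsomal protein (10 mg/mL) from PAH-induced rat liver (105,000 g pellet, resuspended in 0.1 M K phosphate pH 7.4). Started with 100 nmol benzo[a]pyrene, 37 °C 10 min, acetone stop; 3-OH-BaP hexane-extracted, fluorescence ex 396/em 522 nm; percent change in activity.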

CYP1A1 = molecular target: T2, CYP1A1 (Rattus norvegicus, UniProt P00185); experiment: Inhibition of CYP1A1 activity in rat liver microsomes using benzo[alpha]pyrene as substrate at 100 nmol after 10 mins by fluorescence analysis; design: species or system Microsome; conditions: probe benzo[alpha]pyrene; summary of the method: as §1
T2 sequence (P00185 whole entry): T1 sequence (P00185 whole entry)

Mus musculus [1] = experiment: Acute toxicity in mouse assessed as tolerability up to 150 mg/kg, ip; type: organism-based; design: dose 150 mg/kg, route intraperitoneal; conditions: in vivo
Summary of the method: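 Mice in groups of six; compound suspended in corn oil and given intraperitoneally at 1, 5, 10, 50 or 150 mg/kg; vehicle-only control group. Body weight recorded before dosing and on days 7 and 14 (termination).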

Mus musculus [2] = experiment: Acute toxicity in mouse assessed as tolerability up to 350 mg/kg, po; type: organism-based; design: dose 350 mg/kg, route oral; conditions: in vivo
[3] = Toxicity in po dosed mouse; type: organism-based; conditions: in vivo

Row | SMILES | IC50 (Cytochrome P450 1A1) [nM] | inhibition at 10 min (CYP1A1) [%] | Activity (Mus musculus [1]) | Activity (Mus musculus [2]) | LD50 [3] [mg/kg]
1 | CC(=O)N1N=C2N(N=C(Cc3ccccc3)C(=O)N2N(C(C)=O)C(C)=O)C1c1ccccc1 (stereo unspecified) | 24.2 | 20.6 |  |  | 
2 | COc1ccc(CC2=NN3C(=NN(C(C)=O)C3c3ccccc3)N(N(C(C)=O)C(C)=O)C2=O)cc1 (stereo unspecified) | 86.7 | 57.6 |  |  | 
3 | COc1ccc(C2N(C(C)=O)N=C3N2N=C(Cc2ccccc2)C(=O)N3N(C(C)=O)C(C)=O)cc1 (stereo unspecified) | 9.71 | 51.5 |  |  | 
4 | COc1ccc(CC2=NN3C(=NN(C(C)=O)C3(C)c3ccc(C)cc3)N(N(C(C)=O)C(C)=O)C2=O)cc1 (stereo unspecified) | 10.4 | 48.2 |  |  | 
5 | CC(=O)NN1C(=O)C(Cc2ccccc2)=NN2C1=NN(C(C)=O)C2(C)c1ccccc1 (stereo unspecified) | 13.2 | 37.9 |  |  | 
6 | COc1ccc(CC2=NN3C(=NN(C(C)=O)C3(C)c3ccccc3)N(NC(C)=O)C2=O)cc1 (stereo unspecified) | 8.36 | 59.8 |  |  | 
7 | CC(=O)NN1C(=O)C(Cc2ccccc2)=NN2C1=NN(C(C)=O)C2(C)c1ccc(C)cc1 (stereo unspecified) | 6.62 | 75.6 |  |  | 
8 | Nn1c(N/N=C2\C(=O)Nc3ccccc32)nnc(Cc2ccccc2)c1=O | 5.42 | 92.2 | Non-toxic | Non-toxic | > 350
9 | COc1ccc(Cc2nnc(N/N=C3\C(=O)Nc4ccccc43)n(N)c2=O)cc1 | 5.53 | 90.5 | Non-toxic | Non-toxic | > 350
10 | CC(=O)N1C(=O)C2(c3ccccc31)N(C(C)=O)N=C1N(N(C(C)=O)C(C)=O)C(=O)C(Cc3ccccc3)=NN12 (stereo unspecified) | 7.74 | 64.6 |  |  | 
11 | COc1ccc(CC2=NN3C(=NN(C(C)=O)C34C(=O)N(C(C)=O)c3ccccc34)N(N(C(C)=O)C(C)=O)C2=O)cc1 (stereo unspecified) | 61.4 | 81.5 | Non-toxic | Non-toxic | > 350
12 | CC(=O)NN1C(=O)C(Cc2ccccc2)=NN2C1=NN(C(C)=O)C2(C)c1ccc(Cl)cc1 (racemic) | 5.69 | 87.9 | Non-toxic | Non-toxic | > 350
